Reference: ChEMBL document CHEMBL5046302, “Identification and Evaluation of Brominated Carbazoles as a Novel Antibiotic Adjuvant Scaffold in MRSA” (2022)
Activity calls are given as the source filed them. The calls are words filed in the database; no cut-off is given here.

Assays:
Format in all cases: functional
Staphylococcus aureus [1] = assay: (§1) Potentiation of oxacillin induced antibacterial activity against methicillin-resistant Staphylococcus aureus USA300 harboring stk1 deletion mutant co-transfected with a plasmid bearing stk1 assessed as fold change in oxacillin MIC at 25 uM after 18 hrs by CLSI protocol based broth microdilution assay
Staphylococcus aureus [2] = assay: Potentiation of cefoxitin induced antibacterial activity against methicillin-resistant Staphylococcus aureus USA300 assessed as cefoxitin MIC at 25 uM after 18 hrs by CLSI protocol based broth microdilution assay
Staphylococcus aureus [3] = assay: Potentiation of oxacillin induced antibacterial activity against methicillin-resistant Staphylococcus aureus USA300 assessed as oxacillin MIC at 25 uM after 18 hrs by CLSI protocol based broth microdilution assay
Staphylococcus aureus [4] = assay: Potentiation of ampicillin induced antibacterial activity against methicillin-resistant Staphylococcus aureus ATCC 43300 assessed as ampicillin MIC at 25 uM after 18 hrs by CLSI protocol based broth microdilution assay
Staphylococcus aureus [5] = assay: Upregulation of blaZ gene expression in methicillin-resistant Staphylococcus aureus USA100 at 25 uM by RT-PCR method
Staphylococcus aureus [6] = assay: Potentiation of methicillin induced antibacterial activity against methicillin-resistant Staphylococcus aureus USA300 assessed as methicillin MIC at 25 uM after 18 hrs by CLSI protocol based broth microdilution assay
Staphylococcus aureus [7] = assay: Potentiation of methicillin induced antibacterial activity against methicillin-resistant Staphylococcus aureus USA100 assessed as methicillin MIC at 25 uM after 18 hrs by CLSI protocol based broth microdilution assay
Staphylococcus aureus [8] = assay: Potentiation of cefoxitin induced antibacterial activity against methicillin-resistant Staphylococcus aureus ATCC 43300 assessed as cefoxitin MIC at 25 uM after 18 hrs by CLSI protocol based broth microdilution assay
Staphylococcus aureus [9] = assay: Upregulation of blaZ gene expression in methicillin-resistant Staphylococcus aureus ATCC 43300 at 25 uM by RT-PCR method
Staphylococcus aureus [10] = assay: Potentiation of oxacillin induced antibacterial activity against methicillin-resistant Staphylococcus aureus ATCC 43300 assessed as fold change in oxacillin MIC at 25 uM after 18 hrs by CLSI protocol based broth microdilution assay
Staphylococcus aureus [11] = assay: Potentiation of ampicillin induced antibacterial activity against methicillin-resistant Staphylococcus aureus ATCC 43300 assessed as fold change in ampicillin MIC at 25 uM after 18 hrs by CLSI protocol based broth microdilution assay
Staphylococcus aureus [12] = assay: Potentiation of ceftazidime induced antibacterial activity against methicillin-resistant Staphylococcus aureus USA100 assessed as ceftazidime MIC at 25 uM after 18 hrs by CLSI protocol based broth microdilution assay
Staphylococcus aureus [13] = assay: Potentiation of cefoxitin induced antibacterial activity against methicillin-resistant Staphylococcus aureus USA100 assessed as cefoxitin MIC at 25 uM after 18 hrs by CLSI protocol based broth microdilution assay
Staphylococcus aureus [14] = assay: Potentiation of methicillin induced antibacterial activity against methicillin-resistant Staphylococcus aureus USA300 assessed as fold change in methicillin MIC at 25 uM after 18 hrs by CLSI protocol based broth microdilution assay
Staphylococcus aureus [15] = assay: Potentiation of oxacillin induced antibacterial activity against methicillin-resistant Staphylococcus aureus USA300 harboring stk1 deletion mutant assessed as fold change in oxacillin MIC at 25 uM after 18 hrs by CLSI protocol based broth microdilution assay
Staphylococcus aureus [16] = assay: Potentiation of methicillin induced antibacterial activity against methicillin-resistant Staphylococcus aureus COL assessed as fold change in methicillin MIC at 25 uM after 18 hrs by CLSI protocol based broth microdilution assay
Staphylococcus aureus [17] = assay: Upregulation of mecA gene expression in methicillin-resistant Staphylococcus aureus USA100 at 25 uM by RT-PCR method
Staphylococcus aureus [18] = assay: Potentiation of ampicillin induced antibacterial activity against methicillin-resistant Staphylococcus aureus COL assessed as fold change in ampicillin MIC at 25 uM after 18 hrs by CLSI protocol based broth microdilution assay
Staphylococcus aureus [19] = assay: Potentiation of cefoxitin induced antibacterial activity against methicillin-resistant Staphylococcus aureus USA100 assessed as fold change in cefoxitin MIC at 25 uM after 18 hrs by CLSI protocol based broth microdilution assay
Staphylococcus aureus [20] = assay: Potentiation of methicillin induced antibacterial activity against methicillin-resistant Staphylococcus aureus ATCC 43300 assessed as methicillin MIC at 25 uM after 18 hrs by CLSI protocol based broth microdilution assay
Staphylococcus aureus [21] = assay: Potentiation of oxacillin induced antibacterial activity against methicillin-resistant Staphylococcus aureus USA100 assessed as oxacillin MIC at 25 uM after 18 hrs by CLSI protocol based broth microdilution assay
Staphylococcus aureus [22] = assay: Potentiation of oxacillin induced antibacterial activity against methicillin-resistant Staphylococcus aureus COL assessed as fold change in oxacillin MIC at 25 uM after 18 hrs by CLSI protocol based broth microdilution assay
Staphylococcus aureus [23] = assay: Potentiation of oxacillin induced antibacterial activity against methicillin-resistant Staphylococcus aureus USA100 assessed as fold change in oxacillin MIC at 25 uM after 18 hrs by CLSI protocol based broth microdilution assay
Staphylococcus aureus [24] = assay: Potentiation of oxacillin induced antibacterial activity against methicillin-resistant Staphylococcus aureus USA300 harboring stk1 deletion mutant assessed as fold change in oxacillin MIC at 50 uM after 18 hrs by CLSI protocol based broth microdilution assay
Staphylococcus aureus [25] = assay: Potentiation of oxacillin induced antibacterial activity against methicillin-resistant Staphylococcus aureus USA300 harboring stk1 deletion mutant assessed as oxacillin MIC at 50 uM after 18 hrs by CLSI protocol based broth microdilution assay
Staphylococcus aureus [26] = assay: Upregulation of blaZ gene expression in methicillin-resistant Staphylococcus aureus ATCC 43300 at 50 uM by RT-PCR method
Staphylococcus aureus [27] = assay: Potentiation of oxacillin induced antibacterial activity against methicillin-resistant Staphylococcus aureus assessed as fold decrease in blaZ gene expression at 50 uM by RT-qPCR analysis
How it was run: (§2)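 Fold dampening is the relative mRNA level of the gene, normalised to 16S rRNA, in oxacillin-treated cells divided by that in cells cotreated with oxacillin plus carbazole. Carbazole was used at 25 or 50 μM, as given in each line.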

Staphylococcus aureus [28] = assay: Upregulation of blaZ gene expression in methicillin-resistant Staphylococcus aureus USA100 at 50 uM by RT-PCR method
Staphylococcus aureus [29] = assay: Upregulation of mecA gene expression in methicillin-resistant Staphylococcus aureus COL at 50 uM by RT-PCR method
Staphylococcus aureus [30] = assay: as §1, with “50” for “25”
Staphylococcus aureus [31] = assay: Potentiation of oxacillin induced antibacterial activity against methicillin-resistant Staphylococcus aureus assessed as fold decrease in mecA gene expression at 50 uM by RT-qPCR analysis; how it was run: as §2
Staphylococcus aureus [32] = assay: Potentiation of oxacillin induced antibacterial activity against methicillin-resistant Staphylococcus aureus USA300 harboring stk1 deletion mutant co-transfected with a plasmid bearing stk1 assessed as oxacillin MIC at 50 uM after 18 hrs by CLSI protocol based broth microdilution assay
How it was run: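 Oxacillin MIC by broth microdilution in the USA300 Δstk1 strain complemented with plasmid-borne stk1, with stk1 expression induced. Tested with and without carbazole at 50 μM. Fold change in MIC is taken relative to oxacillin alone.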

## Brc1cccc2[nH]c3ccccc3c12
Staphylococcus aureus [1]
  fold change (FC): 8
Staphylococcus aureus [2]
  MIC: 8 µg/mL
Staphylococcus aureus [3]
  MIC: 8 µg/mL
Staphylococcus aureus [4]
  MIC: 16 µg/mL
Staphylococcus aureus [5]
  Activity: inactive
Staphylococcus aureus [6]
  MIC: 8 µg/mL
Staphylococcus aureus [7]
  MIC: 32 µg/mL
Staphylococcus aureus [8]
  MIC: 16 µg/mL
Staphylococcus aureus [9]
  Activity: inactive
Staphylococcus aureus [10]
  fold change (FC): 4
Staphylococcus aureus [11]
  fold change (FC): 2
Staphylococcus aureus [12]
  MIC: 512 µg/mL
Staphylococcus aureus [13]
  MIC: 64 µg/mL
Staphylococcus aureus [14]
  fold change (FC): 4
Staphylococcus aureus [15]
  fold change (FC): 1
Staphylococcus aureus [16]
  fold change (FC): 1
Staphylococcus aureus [17]
  Activity: inactive
Staphylococcus aureus [18]
  fold change (FC): 1
Staphylococcus aureus [19]
  fold change (FC): 4
Staphylococcus aureus [20]
  MIC: 4 µg/mL
Staphylococcus aureus [21]
  MIC: 16 µg/mL
Staphylococcus aureus [22]
  fold change (FC): 1
Staphylococcus aureus [23]
  fold change (FC): 16

## Brc1cccc2c1[nH]c1ccccc12
Staphylococcus aureus [24]
  fold change (FC): 1
Staphylococcus aureus [25]
  MIC: 0.25 µg/mL
Staphylococcus aureus [26]
  Activity: inactive
Staphylococcus aureus [27]
  fold change (FC): 3.86
Staphylococcus aureus [28]
  Activity: inactive
Staphylococcus aureus [29]
  Activity: inactive
Staphylococcus aureus [30]
  fold change (FC): 4
Staphylococcus aureus [31]
  fold change (FC): 1.39
Staphylococcus aureus [32]
  MIC: 1 µg/mL
